Reference: ChEMBL document CHEMBL2390926, “Identification of novel FLT3 kinase inhibitors” (Eur J Med Chem, 2013)
Active and inactive are the calls of the source. The calls are words filed in the database; no cut-off is given here.

How the values were obtained:
[1] = target: Fibroblast growth factor receptor 3 (Homo sapiens) (UniProt P22607); assay: Inhibition of FGFR3 (unknown origin) transfected in mouse Ba/F3 cells at 5 uM after 24 hrs; assay type: cell-based; settings: BaF3
In short: (§1)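 Kinase specificity panel: each Ba/F3 line transformed with one of 24 tyrosine kinases depends on that kinase to grow. Cells were given compound at 1 or 5 µM for 24 h, with DMSO as comparator. Percentage growth was read by ATP-lite luminescence and reported as mean ± SEM.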

[2] = target: Tyrosine-protein kinase SYK (Homo sapiens) (UniProt P43405); assay: Inhibition of SYK (unknown origin) transfected in mouse Ba/F3 cells at 5 uM after 24 hrs; assay type: cell-based; settings: BaF3
[3] = target: Receptor tyrosine-protein kinase erbB-2 (Homo sapiens) (UniProt P04626); assay: Inhibition of ERBB2 (unknown origin) transfected in mouse Ba/F3 cells at 5 uM after 24 hrs; assay type: cell-based; settings: BaF3; in short: as §1
BaF3 [4] = assay: Cytotoxicity against mouse BA/F3 cells transfected with FLT3-ITD-G697R at 1 uM after 24 hrs by plate reader analysis; assay type: functional, cell-based
[5] = target: NT-3 growth factor receptor (Homo sapiens) (UniProt Q16288); assay: Inhibition of NTRK3 (unknown origin) transfected in mouse Ba/F3 cells at 5 uM after 24 hrs; assay type: cell-based; settings: BaF3
[6] = target: Vascular endothelial growth factor receptor 3 (Homo sapiens) (UniProt P35916); assay: Inhibition of FLT4 (unknown origin) transfected in mouse Ba/F3 cells at 5 uM after 24 hrs; assay type: cell-based; settings: BaF3; in short: as §1
[7] = target: Tyrosine-protein kinase Fyn (Homo sapiens) (UniProt P06241); assay: Inhibition of FYN (unknown origin) transfected in mouse Ba/F3 cells at 5 uM after 24 hrs; assay type: cell-based; settings: BaF3; in short: as §1
[8] = target: Ephrin type-A receptor 2 (Homo sapiens) (UniProt P29317); assay: Inhibition of EPHA2 (unknown origin) transfected in mouse Ba/F3 cells at 5 uM after 24 hrs; assay type: cell-based; settings: BaF3; in short: as §1
BaF3 [9] = assay: Cytotoxicity against mouse BA/F3 cells transfected with FLT3-ITD-F691l at 1 uM after 24 hrs by plate reader analysis; assay type: functional, cell-based
[10] = target: Leukocyte tyrosine kinase receptor (Homo sapiens) (UniProt P29376); assay: Inhibition of LTK (unknown origin) transfected in mouse Ba/F3 cells at 5 uM after 24 hrs; assay type: cell-based; settings: BaF3
[11] = target: Tyrosine-protein kinase receptor UFO (Homo sapiens) (UniProt P30530); assay: Inhibition of AXL (unknown origin) transfected in mouse Ba/F3 cells at 5 uM after 24 hrs; assay type: cell-based; settings: BaF3; in short: as §1
[12] = target: Proto-oncogene tyrosine-protein kinase ROS (Homo sapiens) (UniProt P08922); assay: Inhibition of ROS1 (unknown origin) transfected in mouse Ba/F3 cells at 5 uM after 24 hrs; assay type: cell-based; settings: BaF3
[13] = target: Tyrosine-protein kinase ABL2 (Homo sapiens) (UniProt P42684); assay: Inhibition of ABL2 (unknown origin) transfected in mouse Ba/F3 cells at 5 uM after 24 hrs; assay type: cell-based; settings: BaF3; in short: as §1
[14] = target: T1, Ephrin type-A receptor 1 (Homo sapiens) (UniProt P21709); assay: Inhibition of EPHA1 (unknown origin) transfected in mouse Ba/F3 cells at 5 uM after 24 hrs; assay type: cell-based; settings: BaF3; in short: as §1
T1 sequence (whole entry): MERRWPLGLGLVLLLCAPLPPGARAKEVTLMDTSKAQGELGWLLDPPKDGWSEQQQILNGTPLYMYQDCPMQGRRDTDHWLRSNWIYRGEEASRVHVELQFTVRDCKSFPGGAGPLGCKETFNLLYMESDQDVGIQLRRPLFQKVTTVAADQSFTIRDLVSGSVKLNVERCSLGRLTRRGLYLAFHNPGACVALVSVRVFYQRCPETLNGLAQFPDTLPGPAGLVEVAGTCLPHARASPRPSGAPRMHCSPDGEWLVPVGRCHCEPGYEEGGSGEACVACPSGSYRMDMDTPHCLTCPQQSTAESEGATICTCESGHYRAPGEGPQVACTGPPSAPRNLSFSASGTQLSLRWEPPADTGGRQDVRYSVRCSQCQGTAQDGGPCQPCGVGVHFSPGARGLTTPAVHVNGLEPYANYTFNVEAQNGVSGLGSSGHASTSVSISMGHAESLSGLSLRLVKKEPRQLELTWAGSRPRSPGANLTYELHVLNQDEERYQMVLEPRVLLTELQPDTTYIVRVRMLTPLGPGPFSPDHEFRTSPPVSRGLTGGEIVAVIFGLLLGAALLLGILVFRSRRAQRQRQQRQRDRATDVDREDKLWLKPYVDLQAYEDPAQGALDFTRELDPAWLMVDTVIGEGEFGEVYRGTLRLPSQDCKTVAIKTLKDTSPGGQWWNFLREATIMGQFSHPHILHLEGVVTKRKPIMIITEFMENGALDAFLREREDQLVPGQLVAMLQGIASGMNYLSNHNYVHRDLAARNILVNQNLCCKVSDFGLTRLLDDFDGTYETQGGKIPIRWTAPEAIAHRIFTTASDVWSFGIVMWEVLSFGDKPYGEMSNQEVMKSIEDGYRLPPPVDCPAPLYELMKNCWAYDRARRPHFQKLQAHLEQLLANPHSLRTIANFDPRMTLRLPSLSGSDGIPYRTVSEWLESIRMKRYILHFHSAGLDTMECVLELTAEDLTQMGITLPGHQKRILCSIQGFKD

[15] = target: Proto-oncogene tyrosine-protein kinase Src (Homo sapiens) (UniProt P12931); assay: Inhibition of SRC (unknown origin) transfected in mouse Ba/F3 cells up to 1 uM; assay type: cell-based; settings: BaF3
In short: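 Ba/F3 cells transformed by ROS1 or SRC, dependent on that kinase. Parental Ba/F3 grown with mouse IL-3 served as control. Seeded at 100,000 cells/ml. Eight concentrations (50–6400 nM) run in triplicate with DMSO negative control for 24 h. Viable cells quantified by ATP-lite luminescence, mean ± SEM.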

EOL1 = assay: Cytotoxicity against human EOL-1 cells after 24 hrs by plate reader analysis; assay type: functional, cell-based; settings: EOL1, 24 h
In short: (§2)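 Cells in RPMI 1640 with 10% FBS at 37 °C and 5% CO2 were seeded at 100,000 cells/ml. They were treated for 24 h at 8 concentrations (50–6400 nM), each in triplicate, with DMSO as negative control. Viable cells were measured by ATP-lite luminescence, and EC50 was taken from dose–response curves.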

MV4-11 = assay: Cytotoxicity against human MV4-11 cells after 24 hrs by plate reader analysis; assay type: functional, cell-based; settings: MV4-11, 24 h; in short: as §2

Chain of Fibroblast growth factor receptor 3 (Homo sapiens) (P22607 23-806 limits assumed): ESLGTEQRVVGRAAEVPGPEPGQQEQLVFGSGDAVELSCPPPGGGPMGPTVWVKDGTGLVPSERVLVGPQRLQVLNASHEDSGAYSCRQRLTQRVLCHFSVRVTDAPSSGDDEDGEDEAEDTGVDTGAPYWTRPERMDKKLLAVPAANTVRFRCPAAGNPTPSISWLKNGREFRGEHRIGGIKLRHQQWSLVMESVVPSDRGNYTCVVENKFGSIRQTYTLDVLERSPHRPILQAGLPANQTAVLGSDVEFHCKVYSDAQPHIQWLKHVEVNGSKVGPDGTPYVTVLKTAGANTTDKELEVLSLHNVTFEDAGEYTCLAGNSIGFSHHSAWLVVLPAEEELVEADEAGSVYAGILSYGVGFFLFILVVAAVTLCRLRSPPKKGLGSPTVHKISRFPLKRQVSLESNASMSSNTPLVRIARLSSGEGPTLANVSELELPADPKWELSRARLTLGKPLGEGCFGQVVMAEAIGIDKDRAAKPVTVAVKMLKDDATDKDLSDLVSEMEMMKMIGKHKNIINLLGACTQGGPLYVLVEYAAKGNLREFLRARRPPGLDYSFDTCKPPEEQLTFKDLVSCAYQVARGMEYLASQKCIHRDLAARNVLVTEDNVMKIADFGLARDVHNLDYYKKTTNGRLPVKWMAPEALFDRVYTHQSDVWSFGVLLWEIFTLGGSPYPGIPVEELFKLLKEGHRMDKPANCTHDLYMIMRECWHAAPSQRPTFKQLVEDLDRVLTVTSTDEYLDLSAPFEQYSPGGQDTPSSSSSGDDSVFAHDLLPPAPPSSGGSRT
Chain of Tyrosine-protein kinase Fyn (Homo sapiens) (P06241 2-537 limits assumed): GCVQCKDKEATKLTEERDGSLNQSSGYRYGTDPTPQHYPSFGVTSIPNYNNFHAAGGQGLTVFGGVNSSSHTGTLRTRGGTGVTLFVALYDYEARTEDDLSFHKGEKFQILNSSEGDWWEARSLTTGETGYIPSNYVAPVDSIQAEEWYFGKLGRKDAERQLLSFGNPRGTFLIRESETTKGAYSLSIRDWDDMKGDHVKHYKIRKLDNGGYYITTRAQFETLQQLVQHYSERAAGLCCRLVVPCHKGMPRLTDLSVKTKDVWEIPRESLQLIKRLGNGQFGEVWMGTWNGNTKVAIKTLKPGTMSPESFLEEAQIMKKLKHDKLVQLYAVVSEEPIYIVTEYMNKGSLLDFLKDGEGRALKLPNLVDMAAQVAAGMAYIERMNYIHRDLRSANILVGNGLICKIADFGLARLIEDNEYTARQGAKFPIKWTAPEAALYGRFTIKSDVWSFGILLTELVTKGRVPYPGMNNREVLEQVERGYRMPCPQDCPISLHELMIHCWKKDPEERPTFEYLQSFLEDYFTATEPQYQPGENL
Chain of Tyrosine-protein kinase receptor UFO (Homo sapiens) (P30530 whole entry): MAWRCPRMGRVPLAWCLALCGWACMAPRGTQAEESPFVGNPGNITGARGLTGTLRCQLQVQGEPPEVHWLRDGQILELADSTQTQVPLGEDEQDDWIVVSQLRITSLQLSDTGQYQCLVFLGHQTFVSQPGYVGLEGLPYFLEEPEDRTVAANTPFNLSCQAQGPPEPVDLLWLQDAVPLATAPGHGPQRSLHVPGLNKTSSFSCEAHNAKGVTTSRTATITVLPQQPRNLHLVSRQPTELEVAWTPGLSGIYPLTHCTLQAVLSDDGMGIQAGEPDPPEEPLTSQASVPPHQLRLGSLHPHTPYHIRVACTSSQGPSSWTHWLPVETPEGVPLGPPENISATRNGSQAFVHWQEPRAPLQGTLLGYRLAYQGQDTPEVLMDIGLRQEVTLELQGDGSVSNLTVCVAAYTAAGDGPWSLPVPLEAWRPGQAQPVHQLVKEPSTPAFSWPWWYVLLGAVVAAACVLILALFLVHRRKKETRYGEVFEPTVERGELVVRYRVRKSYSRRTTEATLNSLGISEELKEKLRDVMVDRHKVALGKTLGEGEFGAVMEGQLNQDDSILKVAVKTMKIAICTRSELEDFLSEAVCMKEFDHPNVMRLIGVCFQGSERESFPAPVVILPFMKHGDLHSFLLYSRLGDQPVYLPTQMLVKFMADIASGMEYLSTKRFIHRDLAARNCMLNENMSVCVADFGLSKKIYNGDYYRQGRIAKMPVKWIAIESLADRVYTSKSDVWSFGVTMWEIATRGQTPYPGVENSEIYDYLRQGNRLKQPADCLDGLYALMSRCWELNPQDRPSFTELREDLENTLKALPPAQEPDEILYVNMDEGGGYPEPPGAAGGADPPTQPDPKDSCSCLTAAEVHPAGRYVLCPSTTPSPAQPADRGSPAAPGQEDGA
Chain of Ephrin type-A receptor 2 (Homo sapiens) (P29317 whole entry): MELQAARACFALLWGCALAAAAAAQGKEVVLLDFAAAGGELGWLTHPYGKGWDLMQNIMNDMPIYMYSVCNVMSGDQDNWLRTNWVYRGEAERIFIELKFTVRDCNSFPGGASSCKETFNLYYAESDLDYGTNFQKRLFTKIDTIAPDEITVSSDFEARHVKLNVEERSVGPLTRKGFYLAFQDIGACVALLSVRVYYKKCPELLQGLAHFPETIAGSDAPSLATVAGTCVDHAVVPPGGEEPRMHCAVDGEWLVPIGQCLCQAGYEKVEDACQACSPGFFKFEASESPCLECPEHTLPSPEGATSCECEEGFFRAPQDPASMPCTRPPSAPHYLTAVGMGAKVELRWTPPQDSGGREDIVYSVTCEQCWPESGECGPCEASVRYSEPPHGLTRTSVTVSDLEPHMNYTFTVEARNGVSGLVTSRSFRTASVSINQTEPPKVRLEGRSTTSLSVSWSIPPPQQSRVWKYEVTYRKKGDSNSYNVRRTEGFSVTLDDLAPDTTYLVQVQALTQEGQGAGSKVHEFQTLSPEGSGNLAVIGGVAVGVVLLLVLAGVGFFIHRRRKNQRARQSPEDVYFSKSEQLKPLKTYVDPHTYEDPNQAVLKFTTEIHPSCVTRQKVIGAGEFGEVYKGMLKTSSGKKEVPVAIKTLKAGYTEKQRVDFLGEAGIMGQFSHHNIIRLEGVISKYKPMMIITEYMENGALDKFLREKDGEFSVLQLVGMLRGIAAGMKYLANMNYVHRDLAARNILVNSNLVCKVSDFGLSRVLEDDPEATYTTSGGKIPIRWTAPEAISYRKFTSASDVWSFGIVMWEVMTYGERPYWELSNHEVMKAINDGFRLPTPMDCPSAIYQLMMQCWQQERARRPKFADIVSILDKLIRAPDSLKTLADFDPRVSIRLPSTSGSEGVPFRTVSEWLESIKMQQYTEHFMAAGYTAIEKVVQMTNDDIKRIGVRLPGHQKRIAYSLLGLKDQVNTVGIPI
Chain of NT-3 growth factor receptor (Homo sapiens) (Q16288 32-839 limits assumed): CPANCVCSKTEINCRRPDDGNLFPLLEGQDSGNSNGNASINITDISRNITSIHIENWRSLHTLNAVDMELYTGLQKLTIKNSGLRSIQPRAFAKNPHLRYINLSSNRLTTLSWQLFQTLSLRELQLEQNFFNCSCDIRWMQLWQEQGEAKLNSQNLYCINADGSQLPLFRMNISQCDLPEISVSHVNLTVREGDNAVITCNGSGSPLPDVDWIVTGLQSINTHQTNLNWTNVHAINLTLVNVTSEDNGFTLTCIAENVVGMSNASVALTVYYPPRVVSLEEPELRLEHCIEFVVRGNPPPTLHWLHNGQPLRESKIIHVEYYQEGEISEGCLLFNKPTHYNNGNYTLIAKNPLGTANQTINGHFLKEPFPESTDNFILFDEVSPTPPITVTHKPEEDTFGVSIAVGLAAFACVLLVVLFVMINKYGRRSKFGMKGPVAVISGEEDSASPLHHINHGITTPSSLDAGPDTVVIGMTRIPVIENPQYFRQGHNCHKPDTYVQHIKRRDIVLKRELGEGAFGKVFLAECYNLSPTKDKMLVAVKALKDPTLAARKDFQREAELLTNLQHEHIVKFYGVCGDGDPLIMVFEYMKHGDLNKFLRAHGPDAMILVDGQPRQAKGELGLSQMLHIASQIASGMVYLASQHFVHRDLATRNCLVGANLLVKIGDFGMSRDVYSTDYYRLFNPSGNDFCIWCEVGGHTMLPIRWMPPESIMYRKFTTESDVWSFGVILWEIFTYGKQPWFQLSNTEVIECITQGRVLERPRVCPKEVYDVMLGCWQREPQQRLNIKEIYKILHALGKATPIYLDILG
Chain of Leukocyte tyrosine kinase receptor (Homo sapiens) (P29376 whole entry): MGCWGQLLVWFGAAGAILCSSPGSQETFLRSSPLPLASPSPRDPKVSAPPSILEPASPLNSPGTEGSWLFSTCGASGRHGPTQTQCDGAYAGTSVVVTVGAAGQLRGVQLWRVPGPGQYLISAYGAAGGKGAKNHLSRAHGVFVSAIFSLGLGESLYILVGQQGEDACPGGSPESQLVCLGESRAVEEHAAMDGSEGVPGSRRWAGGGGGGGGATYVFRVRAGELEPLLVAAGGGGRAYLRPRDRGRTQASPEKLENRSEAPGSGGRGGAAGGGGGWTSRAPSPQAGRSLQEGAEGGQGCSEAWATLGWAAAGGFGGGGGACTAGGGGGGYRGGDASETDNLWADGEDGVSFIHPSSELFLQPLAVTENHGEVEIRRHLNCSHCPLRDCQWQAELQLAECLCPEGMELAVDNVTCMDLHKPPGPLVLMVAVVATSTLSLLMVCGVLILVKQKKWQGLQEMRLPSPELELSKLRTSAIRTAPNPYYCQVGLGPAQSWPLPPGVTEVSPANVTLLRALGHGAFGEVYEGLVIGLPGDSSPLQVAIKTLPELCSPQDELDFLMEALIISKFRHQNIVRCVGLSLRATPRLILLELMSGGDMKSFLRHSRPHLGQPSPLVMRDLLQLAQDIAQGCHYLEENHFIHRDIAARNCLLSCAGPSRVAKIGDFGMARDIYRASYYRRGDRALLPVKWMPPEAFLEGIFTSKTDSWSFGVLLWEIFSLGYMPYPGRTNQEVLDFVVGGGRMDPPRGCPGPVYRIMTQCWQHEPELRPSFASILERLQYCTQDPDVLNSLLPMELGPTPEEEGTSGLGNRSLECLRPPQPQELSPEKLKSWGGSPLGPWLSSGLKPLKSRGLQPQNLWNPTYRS

| SMILES | inhibition [1] | inhibition [2] | inhibition [3] | Activity (BaF3 [4]) | inhibition [5] | inhibition [6] | inhibition [7] | inhibition [8] | Activity (BaF3 [9]) | inhibition [10] | inhibition [11] | inhibition [12] | inhibition [13] | inhibition [14] | inhibition [15] | EC50 (EOL1) | EC50 (MV4-11) |
| --- | --- | --- | --- | --- | --- | --- | --- | --- | --- | --- | --- | --- | --- | --- | --- | --- | --- |
| Cc1ccc(-n2cnc3cc(Nc4nnc(C)c5ccccc45)ccc32)cc1 | inactive | inactive | inactive | Active | inactive | inactive | inactive | inactive | Active | inactive | inactive | inactive | inactive | inactive |  |  |  |
| Fc1ccc(-c2n[nH]cc2-c2ccncc2)cc1Cl | inactive | inactive | inactive |  | inactive | inactive | inactive | inactive |  | inactive | inactive | Active | Active | inactive | inactive |  |  |
| COc1ccc(C(=O)Nc2cc(-c3ccccc3)[nH]n2)cc1 |  |  |  | Active |  |  |  |  | Active |  |  |  |  |  |  | 70 nM | 142 nM |
